Measured values from ChEMBL document CHEMBL3580575, “Monocarboxylate transporter 1 inhibitors as potential anticancer agents” (ACS Med Chem Lett, 2015).

How the values were obtained:
[1] = biological target: T1, Monocarboxylate transporter 1 (Rattus norvegicus, UniProt P53987); assay: Inhibition of MCT1-mediated lactate transport in rat RBE4 cells incubated for 15 mins by [14C]-lactate uptake assay; assay type: cell-based
T1 sequence (P53987 whole entry): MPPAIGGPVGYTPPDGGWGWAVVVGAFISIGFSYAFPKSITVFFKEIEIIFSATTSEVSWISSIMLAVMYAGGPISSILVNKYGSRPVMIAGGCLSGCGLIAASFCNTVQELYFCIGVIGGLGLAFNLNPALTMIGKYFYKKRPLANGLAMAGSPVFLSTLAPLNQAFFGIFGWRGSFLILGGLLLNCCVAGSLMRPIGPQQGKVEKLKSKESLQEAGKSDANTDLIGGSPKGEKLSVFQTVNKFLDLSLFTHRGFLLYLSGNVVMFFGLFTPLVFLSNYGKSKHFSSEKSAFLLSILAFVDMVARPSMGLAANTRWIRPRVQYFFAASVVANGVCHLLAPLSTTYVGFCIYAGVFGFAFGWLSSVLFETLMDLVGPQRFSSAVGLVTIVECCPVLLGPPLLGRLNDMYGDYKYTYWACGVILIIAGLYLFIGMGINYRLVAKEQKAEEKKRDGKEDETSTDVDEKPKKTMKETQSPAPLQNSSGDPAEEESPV
In short: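 MCT1 inhibition measured as [14C]-lactate uptake in rat brain endothelial RBE4 cells, which highly express MCT1 (Western blot). IC50 is the test-compound concentration causing 50% transport inhibition.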

[2] = Tmax in CD1(ICR) mouse at 100 mg/kg, ig by LC-MS/MS method; assay type: ADME, organism-based; details: in vivo, po
In short: (§1)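 Preliminary pharmacokinetics in ICR mice. Sixty mice were split into two groups and given 100 mg/kg, one group intraperitoneally and the other intragastrically.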

[3] = tested on: Mus musculus; assay: Toxicity in CD1(ICR) mouse assessed as survival at 6.67 mg/kg, ip bid for 3 weeks; assay type: organism-based; details: in vivo, 504 h
In short: (§2)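 Healthy ICR mice were given 6.67 mg/kg ip, twice daily, in 0.1% DMSO in saline for three weeks. Survival and body weight gain were recorded and compared with a control group.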

[4] = Solubility in water; assay type: physicochemical
[5] = tested on: Mus musculus; assay: Toxicity in CD1(ICR) mouse assessed as induction of weight gain at 50 mg/kg, ip qd for 3 weeks; assay type: organism-based; details: in vivo, 504 h
In short: (§3)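 In a follow-up systemic toxicity study, healthy ICR mice were dosed at 50 mg/kg either by oral gavage twice daily or ip once daily. Mortality and body weight gain were compared with a control group.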

[6] = Tmax in CD1(ICR) mouse at 100 mg/kg, ip by LC-MS/MS method; assay type: ADME, organism-based; details: in vivo; in short: as §1
[7] = tested on: Mus musculus; assay: Toxicity in CD1(ICR) mouse assessed as induction of weight gain at 6.67 mg/kg, ip bid for 3 weeks; details: in vivo, 504 h
[8] = tested on: Mus musculus; assay: Toxicity in CD1(ICR) mouse assessed as induction of weight gain at 50 mg/kg, po bid for 3 weeks; assay type: organism-based; details: in vivo, 504 h; in short: as §3
[9] = tested on: Mus musculus; assay: Toxicity in CD1(ICR) mouse assessed as survival at 50 mg/kg, po bid for 3 weeks; assay type: organism-based; details: in vivo, 504 h; in short: as §3
[10] = tested on: Mus musculus; assay: Toxicity in CD1(ICR) mouse assessed as survival at 6.67 mg/kg, ip bid for 3 weeks; details: in vivo, 504 h
[11] = tested on: Mus musculus; assay: Drug elimination in CD1(ICR) mouse at 100 mg/kg, ig by LC-MS/MS method; assay type: ADME, organism-based; details: in vivo, po; in short: as §1
[12] = tested on: Mus musculus; assay: Toxicity in CD1(ICR) mouse assessed as survival at 50 mg/kg, ip qd for 3 weeks; assay type: organism-based; details: in vivo, 504 h; in short: as §3
[13] = tested on: Mus musculus; assay: Toxicity in CD1(ICR) mouse assessed as induction of weight gain at 6.67 mg/kg, ip bid for 3 weeks; assay type: organism-based; details: in vivo, 504 h; in short: as §2
[14] = tested on: Mus musculus; assay: Drug elimination in CD1(ICR) mouse at 100 mg/kg, ip by LC-MS/MS method; assay type: ADME, organism-based; details: in vivo; in short: as §1

IC50 [1] [µM] | SMILES | further results
0.5 | N#C/C(=C\c1ccc([N+](=O)[O-])cc1)C(=O)O | –
0.5 | CCc1ccc(/C=C(\C#N)C(=O)O)cc1 | –
0.5 | N#C/C(=C\c1ccc(Cl)cc1)C(=O)O | –
0.5 | N#C/C(=C\c1ccc(Br)cc1)C(=O)O | –
0.5 | N#C/C(=C\c1ccc(C#N)cc1)C(=O)O | –
0.5 | N#C/C(=C\c1ccc2c(c1)OCO2)C(=O)O | –
0.07 | CCN(CC)c1ccc(/C=C(\C#N)C(=O)O)cc1 | –
0.01 | CCCN(CCC)c1ccc(/C=C(\C#N)C(=O)O)cc1 | –
0.03 | CCCCN(CCCC)c1ccc(/C=C(\C#N)C(=O)O)cc1 | –
0.1 | CC(C)CN(CC(C)C)c1ccc(/C=C(\C#N)C(=O)O)cc1 | –
0.14 | CCCCCN(CCCCC)c1ccc(/C=C(\C#N)C(=O)O)cc1 | –
0.88 | CCCCCCN(CCCCCC)c1ccc(/C=C(\C#N)C(=O)O)cc1 | –
0.11 | C=CCN(CC=C)c1ccc(/C=C(\C#N)C(=O)O)cc1 | –
0.4 | C#CCN(CC#C)c1ccc(/C=C(\C#N)C(=O)O)cc1 | –
0.03 | N#C/C(=C\c1ccc(N(c2ccccc2)c2ccccc2)cc1)C(=O)O | –
0.07 | N#C/C(=C\c1ccc(N2CCCC2)cc1)C(=O)O | –
0.14 | N#C/C(=C\c1ccc(N2CCCCC2)cc1)C(=O)O | –
0.012 | CCCN(CCC)c1ccc(/C=C(\C#N)C(=O)O)c(OC)c1 | –
0.011 | COc1cc(N(CC(C)C)CC(C)C)ccc1/C=C(\C#N)C(=O)O | –
0.034 | CCCCCN(CCCCC)c1ccc(/C=C(\C#N)C(=O)O)c(OC)c1 | –
0.029 | C=CCN(CC=C)c1ccc(/C=C(\C#N)C(=O)O)c(OC)c1 | –
0.048 | COc1cc(N2CCCC2)ccc1/C=C(\C#N)C(=O)[O-].[Na+] | solubility [4]: > 7000 µg/mL
0.025 | COc1cc(N2CCCCC2)ccc1/C=C(\C#N)C(=O)[O-].[Na+] | solubility [4]: > 7000 µg/mL
0.5 | Cc1ccc(/C=C(\C#N)C(=O)O)cc1 | –
0.14 | CN(C)c1ccc(/C=C(\C#N)C(=O)O)cc1 | –
0.5 | COc1ccc(/C=C(\C#N)C(=O)O)cc1 | –
0.5 | N#C/C(=C\c1ccc(F)cc1)C(=O)O | –

SMILES | IC50 [1] [µM] | further results
COc1cc(N(c2ccccc2)c2ccccc2)ccc1/C=C(\C#N)C(=O)[O-].[Na+] | 0.011 | Tmax [2]: 18 min; Activity [3]: Non-toxic; solubility [4]: 1000 µg/mL; Activity [5]: Non-toxic; Tmax [6]: 15 min; Activity [7]: Non-toxic; Activity [8]: Non-toxic; Activity [9]: Non-toxic; Activity [10]: Non-toxic; Drug excretion [11]: <= 24 hr; Activity [12]: Non-toxic; Activity [13]: Non-toxic; Drug excretion [14]: <= 24 hr
